# Experimental data taken from ChEMBL document CHEMBL4814057, “4-4-(Anilinomethyl)-3-[4-(trifluoromethyl)phenyl]-1H-pyrazol-1-ylbenzoic acid derivatives as potent anti-gram-positive bacterial agents” (Eur J Med Chem, 2021).
# The source made the active and inactive calls. No cut-off for these calls is given here.
# Experiments:
# [1] = system: Staphylococcus aureus; assay: Antimicrobial activity against methicillin-sensitive Staphylococcus aureus ATCC 29213 by CLSI-based broth microdilution assay; format: functional
# [2] = system: Staphylococcus aureus; assay: Antimicrobial activity against methicillin-sensitive Staphylococcus aureus clinical isolate 1088626 by CLSI-based broth microdilution assay; format: functional
# [3] = system: Staphylococcus aureus; assay: Antimicrobial activity against methicillin-sensitive Staphylococcus aureus clinical isolate 1088060 by CLSI-based broth microdilution assay; format: functional
# Summary of the method: (§1)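 Broth microdilution starting at 50 µg/ml with 2-fold serial dilutions; run in triplicate.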
# [4] = system: Enterococcus faecium; assay: Antimicrobial activity against vancomycin-resistant Enterococcus faecium clinical isolate 1100440 by CLSI-based broth microdilution assay; format: functional
# [5] = system: Enterococcus faecium; assay: Antimicrobial activity against vancomycin-resistant Enterococcus faecium clinical isolate 1088051 by CLSI-based broth microdilution assay; format: functional
# [6] = system: Enterococcus faecium; assay: Antimicrobial activity against vancomycin-resistant Enterococcus faecium clinical isolate 1091563 by CLSI-based broth microdilution assay; format: functional
# [7] = system: Enterococcus faecium; assay: Antimicrobial activity against vancomycin-resistant Enterococcus faecium clinical isolate 1091720 by CLSI-based broth microdilution assay; format: functional
# [8] = system: Staphylococcus aureus; assay: Antimicrobial activity against methicillin-sensitive Staphylococcus aureus clinical isolate 1088105 by CLSI-based broth microdilution assay; format: functional
# [9] = system: Enterococcus faecium; assay: Antimicrobial activity against vancomycin-resistant Enterococcus faecium clinical isolate 1094112 by CLSI-based broth microdilution assay; format: functional
# [10] = system: Enterococcus faecium; assay: Antimicrobial activity against vancomycin-resistant Enterococcus faecium clinical isolate 1088168 by CLSI-based broth microdilution assay; format: functional
# [11] = system: Enterococcus faecalis; assay: Antibiofilm activity against Enterococcus faecalis ATCC 29212 assessed as inhibition of biofilm formation at 1 times MIC after 24 hrs by crystal violet staining based assay relative to control; format: functional
# Summary of the method: (§2)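 Overnight culture brought to 0.5 McFarland in PBS, diluted 1:100 in CAMHB with 1% glucose. Inhibition: cells plus compound (in DMSO) at 2x, 1x, 0.5xMIC, 24 h at 35 °C, triplicate. Destruction: 24 h biofilm grown without drug, washed, fresh medium with compound, further 24 h. Then washed, dried, 0.1% crystal violet, solubilized in 33% acetic acid, OD 620 nm. Controls are DMSO-only and broth-only wells.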
# [12] = system: Enterococcus faecalis; assay: Antimicrobial activity against vancomycin-susceptible Enterococcus faecalis ATCC 29212 assessed as bacterial growth inhibitions by CLSI protocol based microdilution method
# [13] = system: Staphylococcus aureus; assay: Antibiofilm activity against Staphylococcus aureus ATCC 25923 assessed as destruction of biofilm formation at 2 times MIC after 24 hrs by crystal violet staining based assay relative to control; format: functional; summary of the method: as §2
# [14] = system: Staphylococcus aureus; assay: Antimicrobial activity against methicillin-resistant Staphylococcus aureus ATCC 33591 assessed as bacterial growth inhibitions by CLSI protocol based microdilution method; format: functional
# [15] = system: Bacillus subtilis; assay: Antimicrobial activity against Bacillus subtilis ATCC 6623 assessed as bacterial growth inhibitions by CLSI protocol based microdilution method; format: functional; summary of the method: as §1
# [16] = system: Staphylococcus aureus; assay: Antibacterial activity against methicillin resistant Staphylococcus aureus ATCC 700699 persisters assessed as reduction in viability at 4 times MIC measured within 4 hrs by colony counting method; format: functional; details: time hrs <=4
# Summary of the method: (§3)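 Stationary-phase S. aureus from overnight CAMHB culture (35 °C, 200 rpm), washed thrice in PBS, diluted to ~5 × 10^8 CFU/ml. Incubated with antibiotic at 35 °C, 200 rpm. Aliquots taken at set times, washed, serially diluted in PBS, drop-plated (6 × 6) on TSA with 5% sheep blood. Colonies counted after 18–20 h at 35 °C. Triplicates.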
# [17] = system: Staphylococcus epidermidis; assay: Antimicrobial activity against methicillin-resistant Staphylococcus epidermidis ATCC 700296 assessed as bacterial growth inhibitions by CLSI protocol based microdilution method; format: functional
# [18] = system: Enterococcus faecalis; assay: Antibacterial activity against vancomycin-intermediate Enterococcus faecalis ATCC 29212 assessed as bacterial growth inhibition by measuring fold increase in MIC after14 passages by broth dilution method; format: functional, organism-based
# [19] = system: Staphylococcus aureus; assay: Antibiofilm activity against Staphylococcus aureus ATCC 25923 assessed as inhibition of biofilm formation at 0.5 times MIC after 24 hrs by crystal violet staining based assay relative to control; format: functional, organism-based; summary of the method: as §2
# [20] = system: Staphylococcus aureus; assay: Antibacterial activity against methicillin resistant Staphylococcus aureus ATCC 700699 persisters assessed as reduction in viability at 16 times MIC by colony counting method; format: functional, organism-based; summary of the method: as §3
# [21] = system: Enterococcus faecium; assay: Antimicrobial activity against vancomycin-resistant Enterococcus faecium ATCC 700221 assessed as bacterial growth inhibitions by CLSI protocol based microdilution method; format: functional
# [22] = system: Staphylococcus aureus; assay: Bactericidal activity against Staphylococcus aureus ATCC 700699 assessed as reduction bacterial growth at 4X MIC measured after 6 hrs by time-kill kinetic assay; format: functional, organism-based
# Summary of the method: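 Log-phase culture diluted to ~5 × 10^6 CFU/ml in warm CAMHB, exposed at 4xMIC, 35 °C. 20 µl samples every 2 h, 10-fold dilutions to 10^-5, 6 × 6 drop plating. CFU/ml counted after 18–24 h at 35 °C; triplicate.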
# [23] = system: Staphylococcus aureus; assay: Antibacterial activity against vancomycin-intermediate susceptible Staphylococcus aureus ATCC 25923 assessed as bacterial growth inhibition by measuring fold increase in MIC between 14 passages by broth dilution method; format: functional
# [24] = system: Staphylococcus aureus; assay: Antimicrobial activity against methicillin-resistant Staphylococcus aureus ATCC 700699 assessed as bacterial growth inhibitions by CLSI protocol based microdilution method; format: functional
# [25] = Selectivity index, ratio of IC50 for cytotoxicity against human HEK-293T cells to MIC of antimicrobial activity against methicillin-resistant Staphylococcus aureus ATCC 700699; format: toxicity, cell-based; details: read-out: Selectivity Index
# Summary of the method: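 Ratio of HEK293 IC50 to MIC. HEK293 cells (4000/well, EMEM with 10% FBS, 37 °C, 5% CO2) treated 24 h with a concentration range in DMSO. Resazurin added for 4 h, fluorescence read at ex 560/em 590 nm. IC50 fitted.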
# [26] = system: Staphylococcus aureus; assay: Antimicrobial activity against methicillin-susceptible Staphylococcus aureus ATCC 25923 assessed as bacterial growth inhibitions by CLSI protocol based microdilution method; format: functional
# [27] = system: Staphylococcus aureus; assay: Antimicrobial activity against methicillin-resistant Staphylococcus aureus ATCC 33592 assessed as bacterial growth inhibitions by CLSI protocol based microdilution method; format: functional
# [28] = system: Enterococcus faecalis; assay: Antibiofilm activity against Enterococcus faecalis ATCC 29212 assessed as inhibition of biofilm formation at 0.5 times MIC after 24 hrs by crystal violet staining based assay relative to control; format: functional; summary of the method: as §2
# [29] = system: Staphylococcus aureus; assay: Antimicrobial activity against antibiotic-resistant Staphylococcus aureus BM-2312 assessed as bacterial growth inhibitions by CLSI protocol based microdilution method; format: functional
# [30] = system: Staphylococcus aureus; assay: Antibiofilm activity against Staphylococcus aureus ATCC 25923 assessed as destruction of biofilm formation at 1 times MIC after 24 hrs by crystal violet staining based assay relative to control; format: functional; summary of the method: as §2
# [31] = system: Staphylococcus aureus; assay: Antibacterial activity against methicillin resistant Staphylococcus aureus ATCC 700699 persisters assessed as reduction in viability at 2 times MIC measured within 4 hrs by colony counting method; format: functional; details: time hrs <=4; summary of the method: as §3
# [32] = system: Staphylococcus aureus; assay: Antibacterial activity against vancomycin-intermediate susceptible Staphylococcus aureus ATCC 25923 assessed as bacterial growth inhibition by measuring fold increase in MIC between 8 passages by broth dilution method; format: functional
# [33] = system: Staphylococcus aureus; assay: Antibacterial activity against methicillin resistant Staphylococcus aureus ATCC 700699 persisters assessed as reduction in viability at 8 times MIC measured within 4 hrs by colony counting method; format: functional; details: time hrs <=4; summary of the method: as §3
# [34] = system: Staphylococcus aureus; assay: Antibiofilm activity against Staphylococcus aureus ATCC 25923 assessed as inhibition of biofilm formation at 2 times MIC after 24 hrs by crystal violet staining based assay relative to control; format: functional; parameters: scale not given: the % may be the effect or the level left; summary of the method: as §2
# [35] = system: Staphylococcus aureus; assay: Antibiofilm activity against Staphylococcus aureus ATCC 25923 assessed as destruction of biofilm formation at 0.5 times MIC after 24 hrs by crystal violet staining based assay relative to control; format: functional, organism-based; summary of the method: as §2
# [36] = system: Enterococcus faecalis; assay: Antibacterial activity against vancomycin-intermediate Enterococcus faecalis ATCC 29212 assessed as bacterial growth inhibition by measuring fold increase in MIC after 7 passages by broth dilution method; format: functional, organism-based
# [37] = system: Staphylococcus aureus; assay: Inhibition of DNA synthesis in Staphylococcus aureus ATCC 29213 at 8 times MIC measured by liquid scintillation counter; format: functional
# Summary of the method: (§4)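 Early-exponential cells in CAMHB added to drug (40x stock) in triplicate, with a no-drug control. After 30 min pre-incubation at room temperature, [3H]thymidine 3.0 µCi/tube (DNA) or [3H]uridine 0.5 µCi/tube (RNA) added for 30 min at room temperature. Stopped with cold TCA, precipitate filtered and washed, then scintillation counted.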
# [38] = system: Staphylococcus aureus; assay: Antibacterial activity against vancomycin-intermediate susceptible Staphylococcus aureus ATCC 25923 assessed as bacterial growth inhibition between 7 passages by broth dilution method; format: functional, organism-based
# [39] = system: Staphylococcus aureus; assay: Antibacterial activity against vancomycin-intermediate resistant Staphylococcus aureus ATCC 700699 assessed as bacterial growth between 7 passages measured 14 to 21 days by broth dilution method; format: functional, organism-based; details: time 14-21 day
# [40] = system: Staphylococcus aureus; assay: Inhibition of protein synthesis in Staphylococcus aureus ATCC 29213 at 8 times MIC measured by liquid scintillation counter; format: functional
# [41] = system: Staphylococcus aureus; assay: Inhibition of RNA synthesis in Staphylococcus aureus ATCC 29213 at 8 times MIC measured by liquid scintillation counter; format: functional; summary of the method: as §4
smiles,measurement,setting,value
C[C@@H](O)[C@H]1C(=O)N2C(C(=O)O)=C(S[C@@H]3CN[C@H](C(=O)N(C)C)C3)[C@H](C)[C@H]12 [MEROPENEM],MIC,[1],0.06 µg/mL
same,MIC,[2],0.06 µg/mL
same,MIC,[3],0.06 µg/mL
same,MIC,[4],4 µg/mL
same,MIC,[5],2 µg/mL
same,MIC,[6],2 µg/mL
same,MIC,[7],8 µg/mL
same,MIC,[8],0.12 µg/mL
same,MIC,[9],8 µg/mL
same,MIC,[10],4 µg/mL
O=C(O)c1ccc(-n2cc(CNc3cc(Cl)c(F)c(Cl)c3)c(-c3ccc(C(F)(F)F)cc3)n2)cc1,Activity,[11],inactive
same,MIC,[12],1.56 µg/mL
same,Activity,[13],70%
same,MIC,[14],0.78 µg/mL
same,MIC,[15],0.78 µg/mL
same,Activity,[16],1 log10CFU/ml
same,MIC,[17],0.78 µg/mL
same,Activity,[18],inactive
same,Activity,[19],inactive
same,Activity,[20],Active
same,MIC,[21],0.78 µg/mL
same,Activity,[22],Active
same,fold change (FC),[23],2
same,MIC,[24],0.78 µg/mL
same,selectivity ratio,[25],33
same,MIC,[26],0.78 µg/mL
same,MIC,[27],0.78 µg/mL
same,Activity,[28],inactive
same,MIC,[29],0.78 µg/mL
same,Activity,[30],55%
same,Activity,[31],1 log10CFU/ml
same,fold change (FC),[32],2
same,Activity,[33],1 log10CFU/ml
same,Activity,[34],> 85%
same,Activity,[35],inactive
O=C(O)c1cn(C2CC2)c2cc(N3CCNCC3)c(F)cc2c1=O [CIPROFLOXACIN],Activity,[36],inactive
same,inhibition (INH),[37],86.2%
same,Activity,[38],inactive
same,Activity,[39],inactive
CC(=O)NC[C@H]1CN(c2ccc(N3CCOCC3)c(F)c2)C(=O)O1,inhibition,[40],70.7%
CO[C@H]1/C=C/O[C@@]2(C)Oc3c(C)c(O)c4c(O)c(c(/C=N/N5CCN(C)CC5)c(O)c4c3C2=O)NC(=O)/C(C)=C\C=C\[C@H](C)[C@H](O)[C@@H](C)[C@@H](O)[C@@H](C)[C@H](OC(C)=O)[C@@H]1C [RIFAMPIN],inhibition (INH),[41],76.3%
